# According to PMC2585982 (Toxicology and applied pharmacology, 2008):
# What was measured:
# human PXR = conditions: read-out: EC50, activation of human PXR; ref Yang and Yan, 2007; cited from earlier work
# rat PXR = conditions: read-out: EC50, activation of rat PXR; ref Yang and Yan, 2007; cited from earlier work
# P450s 2B9/10 = test: Liver microsomal P450 2B activity; type: in vivo, mice; conditions: C57BL/6 mice, 100 mg/kg p.o. 3 days, vs corn oil
# P450 3A11 [1] = test: Western blot of liver microsomes, P450 3A11 protein expression; conditions: C57BL/6 mice, 100 mg/kg p.o. 3 days
# NQO = test: Liver cytosolic NQO activity; type: in vivo, mice; conditions: C57BL/6 mice, 100 mg/kg p.o. 3 days, vs corn oil
# P450 3A11 [2] = test: Liver microsomal P450 3A activity; type: in vivo, mice; conditions: mouse, in vivo, po, 100 mg/kg
# P450 1A1/1A2 = conditions: mouse, in vivo, po, 100 mg/kg
# P450s 1A1/2 = test: Liver microsomal P450 1A activity; type: in vivo, mice; conditions: C57BL/6 mice, 100 mg/kg p.o. 3 days, vs corn oil
# GSTμ = test: Western blot of liver cytosol, GSTμ protein expression; type: in vivo, mice; conditions: C57BL/6 mice, 100 mg/kg p.o. 3 days
# P450 2B10 = test: Western blot of liver microsomes, P450 2B10 protein expression; conditions: C57BL/6 mice, 100 mg/kg p.o. 3 days
# P450 = test: Liver microsomal P450 content after oral dosing of mice; type: in vivo; conditions: C57BL/6 mice, 100 mg/kg p.o. 3 days, vs corn oil
# PXR [3] = molecular target: T1, PXR (Mus musculus, UniProt O54915); test: PXR-DR3 reporter assay; type: cell-based; conditions: CV-1 cells, full length PXR
# T1 sequence (O54915 1-431): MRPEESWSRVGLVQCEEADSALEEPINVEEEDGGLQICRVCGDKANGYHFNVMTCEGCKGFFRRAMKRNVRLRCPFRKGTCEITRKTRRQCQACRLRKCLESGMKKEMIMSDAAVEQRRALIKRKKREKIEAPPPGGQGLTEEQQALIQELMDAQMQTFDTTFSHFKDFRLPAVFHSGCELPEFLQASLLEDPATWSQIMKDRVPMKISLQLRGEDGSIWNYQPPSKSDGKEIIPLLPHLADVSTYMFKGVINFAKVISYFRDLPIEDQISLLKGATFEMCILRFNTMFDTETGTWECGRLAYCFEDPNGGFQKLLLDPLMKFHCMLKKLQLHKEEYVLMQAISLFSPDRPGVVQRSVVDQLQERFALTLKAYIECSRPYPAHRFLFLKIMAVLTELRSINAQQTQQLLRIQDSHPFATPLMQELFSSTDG
# T1 sequence (P19793 1-462 partner): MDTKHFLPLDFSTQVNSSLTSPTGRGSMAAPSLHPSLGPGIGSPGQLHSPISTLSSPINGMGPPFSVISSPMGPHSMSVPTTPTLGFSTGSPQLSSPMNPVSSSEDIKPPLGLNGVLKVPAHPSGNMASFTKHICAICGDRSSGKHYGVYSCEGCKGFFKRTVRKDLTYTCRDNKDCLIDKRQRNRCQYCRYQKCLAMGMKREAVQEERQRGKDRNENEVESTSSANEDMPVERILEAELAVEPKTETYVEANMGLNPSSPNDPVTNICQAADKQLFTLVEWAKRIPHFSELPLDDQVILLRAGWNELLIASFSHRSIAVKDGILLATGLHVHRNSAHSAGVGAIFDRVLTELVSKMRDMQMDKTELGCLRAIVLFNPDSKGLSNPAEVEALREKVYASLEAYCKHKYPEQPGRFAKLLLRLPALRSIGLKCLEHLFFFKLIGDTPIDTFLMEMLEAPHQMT
# PXR [4] = molecular target: T2, PXR (Mus musculus, UniProt O54915); test: GAL-PXR reporter assay; type: cell-based; conditions: CV-1 cells, 18–24 h
# T2 sequence (O54915 143-430 limits assumed): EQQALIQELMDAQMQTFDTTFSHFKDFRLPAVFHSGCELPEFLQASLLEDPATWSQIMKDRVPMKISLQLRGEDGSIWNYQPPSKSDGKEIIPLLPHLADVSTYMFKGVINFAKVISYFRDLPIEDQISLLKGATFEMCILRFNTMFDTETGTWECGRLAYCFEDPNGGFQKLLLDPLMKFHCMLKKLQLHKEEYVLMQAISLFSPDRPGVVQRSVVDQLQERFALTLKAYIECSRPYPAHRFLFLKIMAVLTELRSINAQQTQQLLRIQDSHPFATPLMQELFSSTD
# PXR LBD and SRC-1 RID = PXR LBD and SRC-1 RID (Mus musculus, UniProt O54915); test: Mammalian two-hybrid assay, Gal-SRC-1 RID + VP-L-PXR in CV-1 cells; type: cell-based; conditions: isopimpinellin 50 μM; PCN 10 μM; Figure 7A
# Sequence of PXR LBD and SRC-1 RID (Q15788 570-780 partner limits assumed, one chain of several): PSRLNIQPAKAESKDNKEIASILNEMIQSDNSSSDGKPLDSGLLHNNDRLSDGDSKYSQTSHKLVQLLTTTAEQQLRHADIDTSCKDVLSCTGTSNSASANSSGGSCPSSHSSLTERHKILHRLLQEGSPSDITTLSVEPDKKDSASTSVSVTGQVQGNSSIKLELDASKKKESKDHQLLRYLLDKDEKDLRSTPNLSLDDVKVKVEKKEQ
# In short: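 Mammalian two-hybrid in CV-1 cells co-transfected with Gal-SRC-1 RID and/or VP-L-PXR, plus MH100-tk-luc reporter and CMX-β-gal. Cells were exposed to compound or solvent control in medium for 18–24 h. Interaction was taken as luciferase activity normalised to β-gal activity; mean ± SD.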
# GSTp mRNA = test: Northern blot of liver RNA, GSTp mRNA in CAR; type: in vivo, mice; conditions: isopimpinellin 150 mg/kg p.o. 24 h; TC 3 mg/kg i.p. 6 h
# GSTa1 mRNA = test: Northern blot of liver RNA, GSTa1 mRNA in CAR; type: in vivo, mice; conditions: isopimpinellin 150 mg/kg p.o. 24 h; TC 3 mg/kg i.p. 6 h
# Cyp2b10 mRNA = test: Northern blot of liver RNA, Cyp2b10 mRNA in CAR; conditions: isopimpinellin 150 mg/kg p.o. 24 h, TC 3 mg/kg i.p. 6 h
# Cyp3a11 mRNA = test: Northern blot of liver RNA, Cyp3a11 mRNA in CAR; conditions: isopimpinellin 150 mg/kg p.o. 24 h, TC 3 mg/kg i.p. 6 h
# [5] = molecular target: mCAR-LBD fused to the Gal4 DNA binding domain (Mus musculus, UniProt O35627); test: CAR transfection assay, Gal4-mCAR LBD fusion reporter in HepG2 cells; type: cell-based, murine; conditions: HepG2, 4 μM androstanol; 250 nM TC or 0.1–100 μM isopimpinellin, 24 h
# Sequence of mCAR-LBD fused to the Gal4 DNA binding domain (O35627 119-358 limits assumed): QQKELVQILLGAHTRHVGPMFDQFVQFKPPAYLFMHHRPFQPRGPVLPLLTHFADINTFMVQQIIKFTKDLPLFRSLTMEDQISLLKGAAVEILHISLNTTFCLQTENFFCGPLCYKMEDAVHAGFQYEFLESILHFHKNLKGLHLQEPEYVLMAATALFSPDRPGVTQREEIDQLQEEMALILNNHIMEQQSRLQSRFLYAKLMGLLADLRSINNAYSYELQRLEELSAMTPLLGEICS
# full-length mCAR = full-length mCAR (Mus musculus, UniProt O35627); test: CAR transfection assay, full-length mCAR reporter in HepG2 cells; type: cell-based, murine; conditions: 4 μM androstanol
# Sequence of full-length mCAR (O35627 whole entry): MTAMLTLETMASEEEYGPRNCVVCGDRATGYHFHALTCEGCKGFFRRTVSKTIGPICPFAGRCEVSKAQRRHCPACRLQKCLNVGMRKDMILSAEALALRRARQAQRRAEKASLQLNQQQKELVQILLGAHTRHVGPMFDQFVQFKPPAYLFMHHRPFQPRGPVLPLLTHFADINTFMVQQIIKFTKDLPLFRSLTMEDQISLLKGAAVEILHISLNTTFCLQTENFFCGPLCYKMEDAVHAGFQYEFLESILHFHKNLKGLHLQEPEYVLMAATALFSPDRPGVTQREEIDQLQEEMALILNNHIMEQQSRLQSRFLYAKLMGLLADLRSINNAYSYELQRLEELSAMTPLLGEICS
# In short: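 HepG2 cells in DMEM with 10% FBS were plated at 10^5 per well in charcoal-stripped serum. They were co-transfected with pCMX-mCAR or empty pCMX, a […] (LXRE)3 firefly luciferase reporter and a pRL-tk renilla control. At 70–80% confluence, cells got 4 μM androstanol, 0.1% DMSO or 4 μM […] plus 250 nM reference agonist or 0.1–100 μM test compound. After 24 h, firefly/renilla ratio was read; mean ± SD, ≥3 experiments.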
compound,measurement,setting,value
COc1c2occc2cc2ccc(=O)oc12 [8-methoxypsoralen],EC50,human PXR,14 µM
same,EC50,rat PXR,14 µM
"CCC1(c2ccccc2)C(=O)NC(=O)NC1=O [PB, Phenobarbital, reference compound]","Increase in P450 2B activity (pentoxyresorufin), liver microsomes",P450s 2B9/10,significant increase
same,P450 3A11 protein expression (western blot densitometry),P450 3A11 [1],increased
same,"Increase in NQO activity, liver cytosol",NQO,not significantly different from the control group
same,"Increase in P450 3A activity (testosterone), liver microsomes",P450 3A11 [2],3–4 fold
same,P450 1A1/1A2 protein expression (western blot densitometry),P450 1A1/1A2,increased
same,"P450 1 activity (ethoxyresorufin), liver microsomes",P450s 1A1/2,significant increase
same,Liver cytosolic GSTμ protein expression (western blot densitometry),GSTμ,greater effect
same,P450 2B10 protein expression (western blot densitometry),P450 2B10,increased
same,"P450 content, liver microsomes",P450,increased
"CC(=O)[C@H]1[C@H](C#N)C[C@H]2[C@@H]3CC=C4C[C@@H](O)CC[C@]4(C)[C@H]3CC[C@@]21C [PCN, reference compound]","Max (concentration to reach maximal effect), PXR-DR3",PXR [3],100 nM
same,"ED50, PXR-DR3 activation",PXR [3]; 18–24 h,0.02 µM
same,"Max (concentration to reach maximal effect), GAL-PXR",PXR [4],"3,000 nM"
same,"ED50, GAL-PXR activation",PXR [4]; luciferase normalized by β-gal,0.063 µM
same,Induced interaction of PXR LBD and SRC-1 RID compared to the control,PXR LBD and SRC-1 RID,similar
"Clc1cnc(Oc2ccc(Oc3ncc(Cl)cc3Cl)cc2)c(Cl)c1 [TC, 1,4-bis[2-(3,5-dichloropyridyloxy)]benzene, reference compound]","Increase in hepatic GSTp mRNA, CAR(−/−) mice",GSTp mRNA,no increase
same,"Increase in hepatic GSTp mRNA, female CAR(+/+) mice",GSTp mRNA,~ 4 fold
same,"Increase in hepatic GSTa1 mRNA, female CAR(−/−) mice",GSTa1 mRNA,did not increase
same,"Increase in hepatic GSTa1 mRNA, male CAR(−/−) mice",GSTa1 mRNA,did not increase
same,"Increase in hepatic GSTa1 mRNA, male and female CAR(+/+) mice",GSTa1 mRNA,8–10 fold
same,"Induction of hepatic Cyp2b10 mRNA, CAR(−/−) mice",Cyp2b10 mRNA,absent
same,"Induction of hepatic Cyp2b10 mRNA, CAR(+/+) mice",Cyp2b10 mRNA; male and female,~ 4 fold
same,"Induction of hepatic Cyp3a11 mRNA, CAR(−/−) mice",Cyp3a11 mRNA,absent
same,"Induction of hepatic Cyp3a11 mRNA, CAR(+/+) mice",Cyp3a11 mRNA; male and female,~ 4 fold
same,Effect on the inhibitory effect of androstanol on Gal4 reporter expression (mCAR-LBD),[5],counteracted
C[C@@]12CCC[C@H]1[C@@H]1CC[C@H]3C[C@@H](O)CC[C@]3(C)[C@H]1CC2 [androstanol],Constitutive CAR transactivation,full-length mCAR,blocked
